From paper PMC8159881 (ACS nano, 2021) come the findings set out here.

A short description of assay [1]: Partitioning and budding in phase-separated GUVs. The settings on record: for inward budding from the Ld phase of phase-separated GUVs: 10 μM Cy-5-labeled peptide, 30 min. Summed up: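 Peptide was applied to the GUVs for 30 min before imaging. Fluorescein at 0.3 μM was added to the external buffer to mark true inward budding, seen as fluorescein-containing intraluminal vesicles.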

The test system of a further assay is INS-1E cells. Briefly: Glucose-stimulated insulin secretion assay. The class given is cell-based. Summed up: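 Lentivirally transduced proinsulin-NanoLuc INS-1E cells were plated overnight (37 °C, 5% CO₂), washed, and held 1 h in KRB (HEPES, BSA) with 2.8 mM glucose. They got peptide for 5 min (2 μM; 5 or 10 μM in one set; DMSO mock), then 20 min in KRB with 20 mM glucose, or 2.8 mM as control. Supernatant luciferase read with coelenterazine.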

For “Cy5-LVWHMFLSDNFTNPV [Scrambled AH(56-71)]”, the “inward budding from the Ld phase of phase-separated GUVs” value in assay [1] was “failed to cause inward budding from this phase”.
For Cy5-DHVVWSLFNTLFMNPC [AH(56-71)], the “binding of peptide to GUVs in the absence of cholesterol” value in the assay “Inward budding” (GUVs without cholesterol) was “not affected”. Besides, the “inward budding of GUVs without cholesterol containing DOPE” value in “Inward budding” (GUVs without cholesterol, DOPE 20 mol%) is reported as “could be rescued”. Further, the “inward budding of GUVs without cholesterol” value in the assay “Inward budding” (peptide added to GUVs without cholesterol) is “failed to induce efficient inward budding”. Also, the “inward budding from the Ld phase of phase-separated GUVs” value in assay [1] was “caused inward budding from this domain”.
Turning to “FITC-Ahx-DHVVWSLFNTLFMNPC(PAL)CLGF [AH(56-75)]”, the “phase partitioning in phase-separated GUVs” value in assay [1] (fluorescently-tagged peptide palmitoylated at Cys71) is “clearly partitioned to the Ld phase and appeared to concentrate at the phase boundary”.
For Cy5-CVWSLFNTLFM [AH(59-68)], the “binding to the plasma membrane of INS-1E cells” value in the assay with INS-1E cells (cells pretreated with peptide) is given as “effectively bound to the plasma membrane”.
Regarding lyso-PC [LPC, reference compound], the “budding of GUV membrane on addition of lipid” value in the assay “Inward budding” (LPC titrated on preformed GUVs containing POPC and cholesterol) is “outward budding of the GUV membrane in an LPC dose-dependent manner”. In the assay on INS-1E cells (cells pretreated with 20 μM LPC), the glucose-stimulated insulin secretion result is “promoted insulin secretion”.
